ChEMBL document CHEMBL3351542, “Nonpeptide small molecule agonist and antagonist original leads for neuropeptide FF1 and FF2 receptors” (J Med Chem, 2014)
Calls of active or inactive are those of the source. The rule behind the calls is not given here. Square brackets hold non-standard residues; d marks the D form. Peptide text beside a SMILES is read from it. NMeF = CN[C@@H](Cc1ccccc1)C(=O)O

What was measured:
Homo sapiens [1] = organism: Homo sapiens; test: Selectivity ratio of Ki for human NPFF1 receptor to Ki for human NPFF2 receptor
[2] = target: T1, Neuropeptide FF receptor 2 (Homo sapiens, UniProt Q9Y5X5); test: Displacement of [3H]EYF from human NPFF2 receptor expressed in CHO cells after 1 hr by liquid scintillation counting analysis; type: cell-based
T1 sequence (Q9Y5X5 whole entry): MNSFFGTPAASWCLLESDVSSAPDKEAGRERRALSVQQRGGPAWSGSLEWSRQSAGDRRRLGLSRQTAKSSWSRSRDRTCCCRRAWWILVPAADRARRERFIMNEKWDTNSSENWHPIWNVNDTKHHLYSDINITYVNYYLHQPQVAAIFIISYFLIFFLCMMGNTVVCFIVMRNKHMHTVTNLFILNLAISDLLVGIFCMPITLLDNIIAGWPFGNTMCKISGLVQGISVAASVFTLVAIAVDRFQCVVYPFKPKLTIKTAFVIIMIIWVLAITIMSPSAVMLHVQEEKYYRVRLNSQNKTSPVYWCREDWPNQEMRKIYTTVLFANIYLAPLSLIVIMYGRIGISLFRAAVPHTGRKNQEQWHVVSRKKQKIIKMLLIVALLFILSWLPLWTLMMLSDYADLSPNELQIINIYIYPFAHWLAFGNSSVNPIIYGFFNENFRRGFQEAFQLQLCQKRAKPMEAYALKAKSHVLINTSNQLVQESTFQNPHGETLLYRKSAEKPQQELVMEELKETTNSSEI

[3] = target: T2, Neuropeptide FF receptor 1 (Homo sapiens, UniProt Q9GZQ6); test: Displacement of [3H]NPVF from human NPFF1 receptor expressed in CHO cells after 1 hr by liquid scintillation counting analysis; type: cell-based
T2 sequence (Q9GZQ6 whole entry): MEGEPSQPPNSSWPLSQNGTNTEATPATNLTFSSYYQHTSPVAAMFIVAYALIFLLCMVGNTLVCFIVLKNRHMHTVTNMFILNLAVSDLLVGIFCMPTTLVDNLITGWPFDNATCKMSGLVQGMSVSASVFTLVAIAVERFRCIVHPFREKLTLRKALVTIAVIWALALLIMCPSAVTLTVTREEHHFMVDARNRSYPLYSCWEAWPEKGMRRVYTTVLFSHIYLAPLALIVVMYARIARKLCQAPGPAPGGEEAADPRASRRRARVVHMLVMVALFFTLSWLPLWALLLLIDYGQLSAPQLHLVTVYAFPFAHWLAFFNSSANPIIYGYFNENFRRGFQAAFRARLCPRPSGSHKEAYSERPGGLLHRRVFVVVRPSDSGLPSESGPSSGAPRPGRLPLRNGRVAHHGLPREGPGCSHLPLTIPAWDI

Homo sapiens [4] = organism: Homo sapiens; test: Selectivity ratio of Ki for human NPFF2 receptor to Ki for human NPFF1 receptor
[5] = target: T2, Neuropeptide FF receptor 1; test: Antagonist activity at human NPFF1 receptor expressed in CHO cells assessed as reversal of NPVF-induced inhibition of intracellular cAMP accumulation after 10 mins by liquid scintillation counting analysis relative to control; type: functional, cell-based
[6] = target: T2, Neuropeptide FF receptor 1; test: Displacement of [125I]YVP from human NPFF1 receptor expressed in CHO cells after 1 hr by liquid scintillation counting analysis; type: cell-based
Summary of the method: (§1)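 Competition binding on CHO membranes stably expressing hNPFF1-R ([125I]YVP) or hNPFF2-R ([125I]EYF). Ki reported as mean ± SEM of two to four experiments in duplicate.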

[7] = target: T1, Neuropeptide FF receptor 2; test: Antagonist activity at human NPFF2 receptor expressed in CHO cells assessed as reversal of 1DMe-induced inhibition of intracellular cAMP accumulation after 10 mins by liquid scintillation counting analysis relative to control; type: functional, cell-based
[8] = target: T1, Neuropeptide FF receptor 2; test: Displacement of [125I]EYF from human NPFF2 receptor expressed in CHO cells after 1 hr by liquid scintillation counting analysis; type: cell-based; summary of the method: as §1
[9] = target: T2, Neuropeptide FF receptor 1; test: Agonist activity at human NPFF1 receptor expressed in CHO cells assessed as inhibition of forskolin-induced intracellular cAMP accumulation by liquid scintillation counting analysis; type: functional, cell-based
Summary of the method: (§2)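 Stably transfected CHO cells (200000) seeded overnight, labelled 1 h at 37 °C with [3H]adenine plus 0.1 μM adenine, rinsed in HEPES-Krebs-Ringer pH 7.4. Compound alone added with forskolin (20 μM in the added solution), IBMX and Ro-20 1724; 10 min at 37 °C, stopped with HCl. [3H]cAMP isolated on acid alumina columns, scintillation counted. Duplicates, two to four experiments.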

Homo sapiens [10] = organism: Homo sapiens; test: Selectivity for human NPFF2 receptor over human NPFF1 receptor
[11] = target: T1, Neuropeptide FF receptor 2; test: Agonist activity at human NPFF2 receptor expressed in CHO cells assessed as inhibition of forskolin-induced intracellular cAMP accumulation by liquid scintillation counting analysis; type: functional, cell-based
[12] = target: T1, Neuropeptide FF receptor 2; test: Agonist activity at human NPFF2 receptor expressed in CHO cells assessed as inhibition of forskolin-induced intracellular cAMP accumulation up to 1 uM by liquid scintillation counting analysis; type: functional, cell-based; summary of the method: as §2
[13] = target: T2, Neuropeptide FF receptor 1; test: Partial agonist activity at human NPFF1 receptor expressed in CHO cells assessed as inhibition of forskolin-induced intracellular cAMP accumulation at >1 uM by liquid scintillation counting analysis; type: functional, cell-based; summary of the method: as §2
[14] = target: T1, Neuropeptide FF receptor 2; test: Antagonist activity at human NPFF2 receptor expressed in CHO cells assessed as inhibition of forskolin-induced intracellular cAMP accumulation at 10 to 30 uM after 10 mins by liquid scintillation counting analysis relative to control; type: functional, cell-based
Summary of the method: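 At hNPFF2 CHO cells, compound alone tested at 10 and 30 μM in the forskolin-stimulated [3H]cAMP accumulation assay (10 min, 37 °C, IBMX and Ro-20 1724 present, alumina column isolation). Read-out is % inhibition of cAMP accumulation.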

[15] = target: T1, Neuropeptide FF receptor 2; test: Partial agonist activity at human NPFF2 receptor expressed in CHO cells assessed as inhibition of forskolin-induced intracellular cAMP accumulation at >1 uM by liquid scintillation counting analysis; type: functional, cell-based; summary of the method: as §2
[16] = target: T1, Neuropeptide FF receptor 2; test: Antagonist activity at human NPFF2 receptor expressed in CHO cells assessed as reversal of 1DMe-induced inhibition of intracellular cAMP accumulation at 10 to 30 uM after 10 mins by liquid scintillation counting analysis relative to control; type: functional, cell-based
[17] = target: T2, Neuropeptide FF receptor 1; test: Agonist activity at human NPFF1 receptor expressed in CHO cells assessed as inhibition of forskolin-induced intracellular cAMP accumulation up to 1 uM by liquid scintillation counting analysis; type: functional, cell-based; summary of the method: as §2
[18] = target: T1, Neuropeptide FF receptor 2; test: Agonist activity at human NPFF2 receptor expressed in CHO cells at 10 uM after 60 mins by [35S-GTPgammaS] binding assay relative to control; type: functional, cell-based
Summary of the method: (§3)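 CHO cell membranes stably expressing hNPFF1-R (1.5 μg protein) or hNPFF2-R (0.7 μg). 60 min at 30 °C in 20 mM HEPES pH 7.4, 20 mM NaCl, 3 mM MgCl2, 0.1% BSA, saponin, GDP 0.1 μM (NPFF1) or 1 μM (NPFF2), 0.066 nM [35S]GTPγS; filtration, scintillation counting. Compound at 10 μM; % stimulation over basal, compared with 1DMe 10 μM. Two–four experiments in duplicate.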

[19] = target: T2, Neuropeptide FF receptor 1; test: Agonist activity at human NPFF1 receptor expressed in CHO cells at 10 uM after 60 mins by [35S-GTPgammaS] binding assay relative to control; type: functional, cell-based; summary of the method: as §3

For N=C(N)NCC(=O)NCC1(Nc2ccccc2)CCN(CCc2ccccc2)CC1, the Ratio Ki (Homo sapiens [1]) was 3.2, the Ki [2] was 330 nM and the Ki [3] was 1060 nM.

Compound N=C(N)NCCC(=O)NCC1(Nc2ccccc2)CCN(Cc2ccccc2)CC1 has a Ratio Ki (Homo sapiens [4]) of 6, a Ki [2] of 2910 nM and a Ki [3] of 441 nM.

In the case of N=C(N)NCCNC(=O)C1(Nc2ccccc2)CCN(Cc2ccccc2)CC1, the Ki [2] is reported as 1430 nM, the Ki [3] is reported as 81 nM and the Activity [5] is reported as “Dose-dependent effect”. For the same compound, the EC50 [5] was 3520 nM and the Emax [5] was 68%.

In the case of CC(C)C[C@H](NC(=O)[C@H](N)Cc1ccc(O)cc1)C(=O)N(C)[C@@H](Cc1ccccc1)C(=O)N[C@@H](CCC(N)=O)C(=O)N1CCC[C@H]1C(=O)N[C@@H](CCC(N)=O)C(=O)N[C@@H](CCCNC(=N)N)C(=O)N[C@@H](Cc1ccccc1)C(N)=O (H-[dY]L[NMeF]QPQRF-NH2), the Ki ([6]; cho) is reported as 4 nM.

N=C(N)NCC(=O)NCC1(Nc2ccccc2)CCN(Cc2ccc(Br)cc2)CC1 showed a Ratio Ki (Homo sapiens [4]) of 4, a Ki [2] of 454 nM and a Ki [3] of 112 nM.

COC(=O)c1ccc(CN2CCC(CNC(=O)CNC(=N)N)(Nc3ccccc3)CC2)cc1 was tested, and the Ratio Ki (Homo sapiens [4]) was 4.5, the Ki [2] was 1510 nM and the Ki [3] was 340 nM.

With N=C(N)NCC(=O)NCC1(Cc2cccc3ccccc23)CCN(Cc2ccccc2)CC1 the Ki [2] was 30 nM, the Ki [3] was 112 nM and the Activity [5] was “Dose-dependent effect”. For the same compound, the EC50 [5] was 2600 nM, the Emax [5] was 56.2% and the EC50 [7] was 645 nM. The Emax [7] was 22%.

N=C(N)NCC1(Nc2ccccc2)CCN(Cc2ccccc2)CC1 gave a Ki [8] of 6620 nM and a Ki [6] of 1880 nM.

For COc1cc(NC2(CNC(=O)CNC(=N)N)CCN(Cc3ccccc3)CC2)cc(OC)c1, the Ki [2] was 987 nM, the Ki [3] was 114 nM and the EC50 [9] was > 10000 nM.

N=C(N)NCC(=O)NCC1(c2ccccc2)CCN(Cc2ccccc2)CC1 gave a Ratio Ki (Homo sapiens [4]) of 6.9, a Ki [2] of 3500 nM and a Ki [3] of 511 nM.

With CN1CCC(CNC(=N)N)(Nc2ccccc2)CC1 the Ki [8] was > 5000 nM and the Ki [6] was > 5000 nM.

Compound N=C(N)NCC(=O)NCC1(Nc2ccccc2)CCN(Cc2ccc3ccccc3c2)CC1 has a Ratio Ki (Homo sapiens [4]) of 3.6, a Ki [2] of 504 nM and a Ki [3] of 141 nM.

For N=C(N)NCC(=O)NCC1(Nc2cccc3ccccc23)CCN(Cc2ccccc2)CC1, the Ki [2] was 309 nM, the Ki [3] was 94 nM and the EC50 [9] was > 10000 nM.

With N=C(N)NCC(=O)NCC1(CCc2ccccc2)CCN(Cc2ccccc2)CC1 the Ratio Ki (Homo sapiens [4]) was 3, the Ki [2] was 465 nM and the Ki [3] was 151 nM.

For N=C(N)NCC(=O)NCC1(Cc2ccc(Cl)c(Cl)c2)CCN(Cc2ccccc2)CC1, the Ratio Ki (Homo sapiens [1]) was 5.3, the Ki [2] was 82 nM and the Ki [3] was 432 nM.

CC(C)C[C@H](NC(=O)[C@H](Cc1ccccc1)NC(=O)[C@H](C)NC(=O)[C@H](CCC(N)=O)NC(=O)[C@@H](N)CO)C(=O)N[C@@H](Cc1ccccc1)C(=O)N[C@@H](CCC(N)=O)C(=O)N1CCC[C@H]1C(=O)N[C@@H](CCC(N)=O)C(=O)N[C@@H](CCCNC(=N)N)C(=O)N[C@@H](Cc1ccccc1)C(N)=O was tested, and the Selectivity ratio (Homo sapiens [10]) was 10.7.

N=C(N)NCC(=O)NCC1(Nc2ccccc2)CCN(Cc2cccc3ccccc23)CC1 showed a Ratio Ki (Homo sapiens [1]) of 4.2, a Ki [2] of 129 nM and a Ki [3] of 538 nM.

N=C(N)NCC(=O)NCC1(Nc2ccc(Cl)c(Cl)c2)CCN(Cc2ccccc2)CC1 was tested, and the Ratio Ki (Homo sapiens [4]) was 2.1, the Ki [2] was 409 nM and the Ki [3] was 191 nM.

For H-AGEGLSSPFWSLAAPQRF-NH2, the Selectivity ratio (Homo sapiens [10]) was 10.1.

N=C(N)NCCC[C@H](N)C(=O)NCC1(Nc2ccccc2)CCN(CCc2ccccc2)CC1 was tested, and the Ki [8] was 1690 nM and the Ki [6] was 2910 nM.

Work on COc1cccc(NC2(CNC(=O)CNC(=N)N)CCN(Cc3ccccc3)CC2)c1 yielded a Ratio Ki (Homo sapiens [4]) of 4.4, a Ki [2] of 884 nM and a Ki [3] of 201 nM.

Compound N=C(N)NCC(=O)NCC1(Nc2ccccc2)CCNCC1 has a Ki [2] of 2760 nM and a Ki [3] of 15100 nM.

In the case of N=C(N)NCCC[C@H](N)C(=O)NCC1CCN(Cc2ccccc2)CC1, the Ki [8] is reported as 7580 nM and the Ki [6] is reported as > 5000 nM.

Compound “H-SLNFEELKDWGPKNVIKMSTPAVNKMPHSFANLPLRF-NH2” has a Selectivity ratio (Homo sapiens [10]) of 1.2.

N=C(N)NCCC[C@H](N)C(=O)NCC1(Nc2ccccc2)CCN(Cc2ccc3ccccc3c2)CC1 showed a Ratio Ki (Homo sapiens [1]) of 1.6, a Ki [8] of 304 nM and a Ki [6] of 479 nM.

With CN1CCC(CNC(=O)[C@@H](N)CCCNC(=N)N)(Nc2ccccc2)CC1 the Ki [8] was > 5000 nM and the Ki [6] was > 5000 nM.

N=C(N)NCC(=O)NCC1(Cc2ccc3ccccc3c2)CCN(Cc2ccccc2)CC1 showed a Ratio Ki (Homo sapiens [1]) of 1.5, a Ki [2] of 205 nM and a Ki [3] of 316 nM.

For N=C(N)NCC(=O)NCC1(Cc2ccccc2)CCN(Cc2ccccc2)CC1, the Ki [2] was 84 nM, the Ki [3] was 417 nM and the EC50 [11] was > 1000 nM.

In the case of N=C(N)NCC(=O)NCC1(Nc2ccccc2)CCN(Cc2ccccc2)CC1, the Activity [12] is reported as “Active”, the Ki [2] is reported as 405 nM and the Activity [13] is reported as “inactive”. The Emax [14] was 20%, the Activity [15] was “inactive” and the Ki [3] was 319 nM. The inhibition [16] was “Active”, the EC50 [5] was 22000 nM and the Emax [5] was 83%. The Activity [17] was “Active”.

N=C(N)NCC1(Nc2ccccc2)CCN(CCc2ccccc2)CC1 gave a Ki [8] of 2770 nM and a Ki [6] of 2960 nM.

N=C(N)NCCC[C@H](N)C(=O)NCC1(Nc2ccccc2)CCN(Cc2ccccc2)CC1 showed an Emax [18] of 184%, a Ki [8] of 1050 nM and a Ki [6] of 487 nM. The Emax [19] was 36%.

In the case of N=C(N)NCC(=O)NCC1(Cc2ccc(-c3ccccc3)cc2)CCN(Cc2ccccc2)CC1, the Ratio Ki (Homo sapiens [4]) is reported as 3, the Ki [2] is reported as 910 nM and the Ki [3] is reported as 296 nM.

In the case of N=C(N)NCC(=O)NCC1(Nc2ccccc2)CCN(CC2CCCCC2)CC1, the Ratio Ki (Homo sapiens [1]) is reported as 5.5, the Ki [2] is reported as 298 nM and the Ki [3] is reported as 1640 nM.
